beta cell repl = MIN6 beta-cell proliferation induction; MIN6 cells proliferation, ATPlite luminescence, 48 h; cells starved in 0.2% serum; 100% = growth in 10% serum; proliferation, % at 10 µM; 0.29% of 330,000 active; AID 2380;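 active = compounds whose signal lies at least 3.5 SD above the mean of all wells on their plate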;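 note: 0% = DMSO-treated cells in low-serum medium and 100% = 10% serum control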
ANO1 activ = activates or potentiates the mouse TMEM16A chloride channel. Q8BHY3. HEK293 TMEM16A/YFP-H148Q/I152L, iodide quench fluorescence; hits give low values. B-score at 10 µM. 0.3% of 340,000 active. AID 623877;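 active = fluorescence-ratio B-score plate-corrected deviation score at least 3 library SD below zero, with starting fluorescence score within 5 deviations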;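 note: channel opened by trigger with iodide after compound preincubation; score built on the fluorescence ratio of max minus min over baseline; more negative score means more quench and so TMEM16A activation or potentiation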
Target sequence (Q8BHY3 whole entry, looked up): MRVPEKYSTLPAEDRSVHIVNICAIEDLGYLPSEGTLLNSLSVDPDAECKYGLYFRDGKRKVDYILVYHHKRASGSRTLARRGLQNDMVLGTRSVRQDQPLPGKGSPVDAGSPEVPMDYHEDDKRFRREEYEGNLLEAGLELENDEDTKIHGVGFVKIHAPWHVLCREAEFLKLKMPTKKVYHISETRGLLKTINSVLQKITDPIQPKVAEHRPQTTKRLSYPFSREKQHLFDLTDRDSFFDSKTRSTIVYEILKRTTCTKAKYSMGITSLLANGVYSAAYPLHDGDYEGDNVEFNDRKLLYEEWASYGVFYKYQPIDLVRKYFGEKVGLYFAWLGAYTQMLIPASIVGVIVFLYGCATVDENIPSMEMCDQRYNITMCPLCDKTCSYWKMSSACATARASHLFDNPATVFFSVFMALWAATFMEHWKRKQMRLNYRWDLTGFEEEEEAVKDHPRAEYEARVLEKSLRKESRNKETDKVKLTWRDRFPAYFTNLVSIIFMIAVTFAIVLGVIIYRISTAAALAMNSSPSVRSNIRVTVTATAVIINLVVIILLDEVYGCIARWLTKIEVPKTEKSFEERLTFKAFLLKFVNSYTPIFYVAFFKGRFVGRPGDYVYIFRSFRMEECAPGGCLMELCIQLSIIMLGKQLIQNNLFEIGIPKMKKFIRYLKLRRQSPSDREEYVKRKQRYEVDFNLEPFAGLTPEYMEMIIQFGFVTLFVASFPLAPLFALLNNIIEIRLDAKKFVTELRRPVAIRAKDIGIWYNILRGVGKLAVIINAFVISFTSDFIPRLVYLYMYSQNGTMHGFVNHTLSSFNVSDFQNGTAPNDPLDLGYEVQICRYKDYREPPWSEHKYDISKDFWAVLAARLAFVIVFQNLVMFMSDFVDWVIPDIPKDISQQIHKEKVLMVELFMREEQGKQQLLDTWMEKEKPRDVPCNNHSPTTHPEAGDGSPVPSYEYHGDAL
MC4R ag barr = agonists of human melanocortin 4 receptor (MC4R) beta-arrestin; P32245; U2OS MC4R beta-arrestin complementation, luminescence; percent of melanotan II response, DMSO zero; activation, % at 8.9 µM; 0.98% of 360,000 active;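 active = activation above a per-plate cutoff, the mean activation of sample wells on that plate plus 3 SD, cut at about 8% in these data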
ANO1 block = mouse TMEM16A channel inhibition, primary screen; HEK293 TMEM16A/YFP iodide influx fluorescence, ionomycin; normalized B-score (activity score, 25-100; higher = stronger inhibition) at 10 µM; 1.2% of 310,000 active;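 active = ratio plate-corrected score three or more library SD toward inhibition, starting fluorescence score within five deviations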;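 note: score derived from kinetic fluorescence span divided by baseline fluorescence per well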
MC4R antag cAMP = human MC4R antagonism in cAMP assay; MC4R-expressing cells, MTII-stimulated cAMP, LANCE TR-FRET; inhibition, % at 6.5 µM; 0.48% of 360,000 active; AID 540295;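 active = inhibition above its plate's cutoff, the mean of tested wells on that plate plus 3 SD, cut at about 29% in these data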;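 note: 0% = Melanotan II alone and 100% = Melanotan II plus saturating MCL0020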
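System: U2OS cells stably expressing human melanocortin 4 receptor (MC4R). Reagent: Melanotan II challenge after compound preincubation. Doses: 6.5 µM. Times: 30-min compound, 1-h challenge, 1-h detection, room temperature. Measured by: TR-FRET with Eu-cAMP and labeled anti-cAMP, 671 nm. Replicates: singlicate.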
HTR2A ag = agonists of mouse serotonin 5-HT2A receptor (HTR2A). P35363. CHO-K1 mHTR2A beta-arrestin complementation, luminescence; percent of 30 µM serotonin response. activation, % at 7.6 µM. 0.66% of 360,000 active. AID 624169;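 active = activation above a run cutoff, the mean activation of all tested compounds plus 3 SD, cut at about 14% in these data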;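 note: 0% = plate median of compound wells and 100% = 30 µM serotonin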
U2OS cAMP counter = nonselective cAMP signaling inhibitor, MC4R antagonist counter-screen; shares compounds with MC4R antag cAMP; parental U2OS, forskolin cAMP, LANCE TR-FRET; inhibition, % at 6.5 µM; 26% of 1,600 active;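 active = mean inhibition over triplicates above the low-control well mean plus 3 SD, set per campaign, cut at about 13% in these data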;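 note: signal is single emission at 671 nm which falls as cellular cAMP rises; 0% = forskolin-stimulated wells and 100% = buffer without forskolin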
MC4R cAMP antag = human MC4R cAMP antagonism confirmation; shares compounds with MC4R antag cAMP; AID 602195; MC4R-expressing cells, MTII-stimulated cAMP, TR-FRET; 27% of 1,600 active; inhibition, % at 6.5 µM; in the data active = inhibition above about 29%;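 note: 0% = agonist stimulated wells alone and 100% = agonist stimulated wells plus saturating reference antagonist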
MC4R barr conf = human MC4R beta-arrestin agonism confirmation | shares compounds with MC4R ag barr | U2OS MC4R beta-arrestin recruitment, luminescence; scaled DMSO 0%, Melanotan II 100% | activation, % at 8.9 µM | 31% of 2,400 active;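 active = mean activation across replicates above the hit cutoff set in the earlier primary screen, cut at about 8% in these data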
MOR-DOR barr ag = counter-screen for MC4R agonists: agonists of mu-delta opioid heterodimer; shares compounds with MC4R ag barr; U2OS PathHunter beta-arrestin, beta-gal luminescence; percent of deltorphin B response, DMSO zero; activation, % at 9.2 µM; 5.8% of 2,400 active; AID 602194;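 active = mean activation across replicates exceeds the hit threshold derived in the earlier primary screen, cut at about 18% in these data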;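 note: 100% = deltorphin B at 0.9 µM final and 0% = DMSO alone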
TMEM16A reconf = re-confirmation of mouse TMEM16A chloride channel inhibitors | 39% of 2,300 active | shares compounds with ANO1 block | AID 652189 | HEK293 TMEM16A/YFP-H148Q, iodide quench fluorescence; ionomycin added to raise cell calcium | inhibition, % at 10 µM;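 active = mean duplicate percent inhibition, scaled so buffer wells are 0 and the reference blocker 100, over three buffer SD above buffer mean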
TMEM16A Ca cntr = calcium mobilization counter-screen hit for TMEM16A inhibitor series; 2% of 2,300 active; AID 652231; TMEM16A/YFP HEK293, Fluo4 calcium mobilization; calcium response (% of ionomycin), % at 10 µM; shares compounds with ANO1 block;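 active = duplicate-averaged calcium signal over 20% of the ionomycin maximum, relative to buffer baseline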;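 note: each well's signal is peak minus trough fluorescence divided by its pre-addition baseline; 0% = buffer wells and 100% = ionomycin wells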
Parental YFP cnt = acts in parental YFP-HEK293 cells lacking TMEM16A, counter-screen | shares compounds with ANO1 block | iodide YFP quench, ionomycin | 2,300 tested, under 10 active | YFP ratio F(max-min)/F0 at 10 µM;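 active = yellow fluorescent protein signal ratio exceeding the buffer control mean by over 5 SD of those controls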;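 note: ratio is mean of duplicate wells from kinetic YFP trace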
ClC-1 rat inh = selectivity of TMEM16A inhibitors: inhibition of rat ClC-1 chloride channel. shares compounds with ANO1 block. CHO ClC-1-YFP, iodide influx fluorescence quench; iodide control reads 0, buffer control 100. ratio percent, % at 10 µM. 2,300 tested, under 10 active. AID 652236;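 active = duplicate-mean ratio percent above the mean of iodide-only control wells, which defines zero, plus 5 of their SD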;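 note: higher percent means stronger block of ClC-1 iodide influx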
The depositor's hits bear a star; i = inactive; / = not tested or not shown; ! = repeats disagree. In the library only some 3.4% were active in any assay of this set; here they are far more common.

SMILES	beta cell repl	ANO1 activ	MC4R ag barr	ANO1 block	MC4R antag cAMP	HTR2A ag	U2OS cAMP counter	MC4R cAMP antag	MC4R barr conf	MOR-DOR barr ag	others
Cc1ccc(S(=O)(=O)N2CCCC2)cc1C(=O)NCC(C)(C)N1CCOCC1	-1	i	1	/	12	-4	/	/	/	/
COc1ccc(-c2oc3ccc(N4CCOCC4)cc3c2C#CC2(O)CCCCC2)cc1	-7	i	19*	i	33*	1	6	20	15*	5
COCCN(C(=O)c1ccccc1F)c1nnc(-c2ccc(OC)cc2)s1	0	i	-1	i	-3	-8	/	/	/	/
O=C(NCc1ccco1)c1nn2c(C(F)(F)F)cc(-c3cccs3)nc2c1Cl	-4	i	-2	i	-1	6	/	/	/	/
O=C(NC1=NCCS1)c1ccc(Cl)c(S(=O)(=O)N2CCCCC2)c1	0	i	-3	i	3	-1	/	/	/	/
Nc1cc(S(=O)(=O)N2CCOCC2)ccc1Oc1cccc(Br)c1	-1	i	0	/	-8	-2	/	/	/	/
CC1=NNC(=O)/C1=C\c1cn(-c2ccccc2)nc1-c1ccc(Cl)cc1	-6	i	17*	i	31*	9	2	14	33*	6
CCCCCCCCCCCCCCCC[n+]1cccc(C(=O)N(CC)CC)c1	-6	i	13*	i	29*!	2	7	50*	23*	4
COc1cc(Oc2nc(C(F)(F)F)nc3ccccc23)ccc1C=O	-2	i	0	i	7	3	/	/	/	/
O=C(COC(=O)/C=C/c1ccc2ccccc2n1)NNC(=O)c1ccccc1	/	/	0	/	-3	-3	/	/	/	/
CC(O)CC(=O)OC[C@]12CC[C@H]3[C@@](C)(CC[C@H]4C(C)(C)CCC[C@]34C)[C@@H]1CC(C1=CC(=O)OC1O)O2 (some centres undefined)	/	/	16*	/	33*	-6	0	23	24*	16
CC(C)(C)c1cc(C(c2cccnc2)N2CCN(CCO)CC2)cc(C(C)(C)C)c1O (centres undefined)	-4	i	-3	100*	29*	4	10	19	/	/	TMEM16A reconf=68%*;TMEM16A Ca cntr=i;Parental YFP cnt=-1.1;ClC-1 rat inh=-42
COc1ccc2[nH]c(C(=O)Nc3ccc(F)cc3Br)cc2c1	-2	i	26*	i	29*	0	21*	20	1	5
CCCCNc1c(-c2cccc(-c3cc(C(C)=O)cs3)c2)nc2cc(C)ccn12	-7	i	11*	i	36*	12	1	9	9.5*	6
Nc1c(S(=O)(=O)c2ccccc2)c2nc3ccccc3nc2n1/N=C/c1cccc(O)c1	-4	i	17*	i	35*	2	2	13	10*	8
CCN(CC)c1ncnc2c1ncn2[C@H]1CN(Cc2cc(OC)c(OC)c(OC)c2)C[C@@H](CO)O1	/	/	1	/	-11	-1	/	/	/	/
Oc1ccc[n+](CCCCC[n+]2cccc(O)c2)c1	1	i	-1	i	5	7	/	/	/	/
C=CCn1c(=NC(=O)c2sc3ccccc3c2Cl)sc2cc(S(N)(=O)=O)ccc21	0	i	16*	i	33*	1	4	20	8	2
Cc1cc(C)c(C#N)c(SCC(=O)Nc2cccc(S(=O)(=O)N3CCCC3)c2)n1	-3	i	10.0*	/	32*	4	45*	82*	-1	4
C[C@]1(CC/C(=C/CO)CO)[C@H](C=O)CC[C@@]23COC(=O)C2=CCC[C@@H]31	/	/	1	/	3	3	/	/	/	/
COc1ccc(-c2oc3ccc(N4CCOCC4)cc3c2C#Cc2ccc(N)cc2)cc1	-9	i	-1	i	10	6	/	/	/	/
O=C(NC1=NCCS1)c1ccc(Cl)c(S(=O)(=O)N2CCCC2)c1	0	i	1	25*	32*	6	5	1	/	/	TMEM16A reconf=i;TMEM16A Ca cntr=i;Parental YFP cnt=-0.98;ClC-1 rat inh=-6
CCOC(=O)c1cc(-c2csc(N/N=C/c3ccccc3Cl)n2)on1	-3	i	22*	i	40*	-2	14*	71*	13*	5
CC(c1ccco1)N(C(=O)c1ccccc1NS(=O)(=O)c1ccc(Cl)c([N+](=O)[O-])c1)c1ccccn1 (centres undefined)	0	i	-1	100*	39*	8	6	16	/	/	TMEM16A reconf=26%*;TMEM16A Ca cntr=i;Parental YFP cnt=-0.91;ClC-1 rat inh=-22
O=c1ccc2ccc(OCc3ccccc3)cc2o1	3	i	-1	i	17	-3	/	/	/	/
Cc1cccc(C)c1-n1cccc1/C=C1\SC(=S)N(c2cccc(C(=O)O)c2)C1=O	-6	i	20*	100*	37*	0	-3	-14	20*	2
